Measured values reported in ChEMBL document CHEMBL1154186, “Synthesis, kinase inhibitory potencies, and in vitro antiproliferative evaluation of new Pim kinase inhibitors” (J Med Chem, 2009).

Experiments:
[1] = biological target: MAP kinase-interacting serine/threonine-protein kinase 1 (Homo sapiens) (UniProt Q9BUB5); test: Inhibition of MNK1 assessed as residual enzyme activity at 10 uM relative to untreated control
In short: (§1)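 Assayed with [γ-33P]ATP at 50 µM and 10 mM Mg acetate in 50 mM Tris/HCl pH 7.5, 0.1 mM EGTA, 0.1% 2-mercaptoethanol, 30 min, 21 °C. Phosphoric acid stop, P81 filter capture. ERK2 and Lck are mouse; AMPK is rat. 10 µM compound; % activity remaining relative to control without inhibitor, duplicates.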

[2] = biological target: T1, Inhibitor of nuclear factor kappa-B kinase subunit beta (Homo sapiens) (UniProt O14920); test: Inhibition of IKK-beta assessed as residual enzyme activity at 10 uM relative to untreated control
T1 sequence (whole entry): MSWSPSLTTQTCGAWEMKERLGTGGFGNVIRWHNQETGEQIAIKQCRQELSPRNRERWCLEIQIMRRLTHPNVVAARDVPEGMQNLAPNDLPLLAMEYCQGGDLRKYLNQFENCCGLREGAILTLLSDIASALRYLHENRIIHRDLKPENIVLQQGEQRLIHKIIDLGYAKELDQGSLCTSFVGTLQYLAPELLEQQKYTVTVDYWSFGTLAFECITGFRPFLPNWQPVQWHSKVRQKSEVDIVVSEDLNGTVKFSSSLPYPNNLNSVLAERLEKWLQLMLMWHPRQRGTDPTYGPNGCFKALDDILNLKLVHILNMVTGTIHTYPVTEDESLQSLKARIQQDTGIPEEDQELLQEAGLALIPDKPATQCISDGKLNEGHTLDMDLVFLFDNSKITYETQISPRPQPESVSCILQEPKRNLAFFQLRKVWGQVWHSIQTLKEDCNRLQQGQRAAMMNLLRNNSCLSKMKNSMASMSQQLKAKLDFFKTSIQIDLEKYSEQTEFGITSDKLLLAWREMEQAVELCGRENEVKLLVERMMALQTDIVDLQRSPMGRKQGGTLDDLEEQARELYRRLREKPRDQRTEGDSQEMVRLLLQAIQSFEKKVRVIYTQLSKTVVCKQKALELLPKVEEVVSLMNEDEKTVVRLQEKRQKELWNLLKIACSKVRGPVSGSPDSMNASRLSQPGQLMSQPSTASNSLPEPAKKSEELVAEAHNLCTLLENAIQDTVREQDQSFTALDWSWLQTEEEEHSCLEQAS
In short: (§2)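 Radiometric filter-binding assay at 21 °C for 30 min. Mix: 50 mM Tris/HCl pH 7.5, 0.1 mM EGTA, 0.1% 2-mercaptoethanol, 10 mM Mg acetate and [γ-33P]ATP (800 cpm/pmol) at 5 µM. Stopped with orthophosphoric acid and spotted on P81. Compound at 10 µM; activity given as % remaining versus no-inhibitor control, duplicates. Kinases human full-length unless noted.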

[3] = biological target: Mitogen-activated protein kinase 9 (Homo sapiens) (UniProt P45984); test: Inhibition of JNK2 assessed as residual enzyme activity at 10 uM relative to untreated control
Sequence of Mitogen-activated protein kinase 9 (Homo sapiens) (P45984 whole entry, looked up): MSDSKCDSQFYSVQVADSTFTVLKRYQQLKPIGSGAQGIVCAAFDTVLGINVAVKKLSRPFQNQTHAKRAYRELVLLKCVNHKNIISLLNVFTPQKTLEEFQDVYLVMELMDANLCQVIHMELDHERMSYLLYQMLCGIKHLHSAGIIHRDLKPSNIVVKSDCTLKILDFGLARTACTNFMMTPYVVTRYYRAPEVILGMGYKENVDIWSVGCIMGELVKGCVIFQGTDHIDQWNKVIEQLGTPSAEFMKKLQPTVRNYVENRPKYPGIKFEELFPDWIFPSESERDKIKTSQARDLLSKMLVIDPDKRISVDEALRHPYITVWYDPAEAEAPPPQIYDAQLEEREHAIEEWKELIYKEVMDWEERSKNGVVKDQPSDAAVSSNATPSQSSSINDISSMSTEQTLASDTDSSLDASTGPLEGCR
In short: (§3)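 Kinases of human origin, except CK1δ, which is rat. Run in 50 mM Tris/HCl pH 7.5, 0.1 mM EGTA, 0.1% 2-mercaptoethanol and 10 mM Mg acetate, with [γ-33P]ATP at 20 µM, 30 min at 21 °C. Acid-stopped and captured on P81 filters. Compound tested at 10 µM; residual % of uninhibited control, duplicate determinations.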

[4] = biological target: Mitogen-activated protein kinase 11 (Homo sapiens) (UniProt Q15759); test: Inhibition of P38beta assessed as residual enzyme activity at 10 uM relative to untreated control; in short: as §3
Sequence of Mitogen-activated protein kinase 11 (Homo sapiens) (Q15759 whole entry): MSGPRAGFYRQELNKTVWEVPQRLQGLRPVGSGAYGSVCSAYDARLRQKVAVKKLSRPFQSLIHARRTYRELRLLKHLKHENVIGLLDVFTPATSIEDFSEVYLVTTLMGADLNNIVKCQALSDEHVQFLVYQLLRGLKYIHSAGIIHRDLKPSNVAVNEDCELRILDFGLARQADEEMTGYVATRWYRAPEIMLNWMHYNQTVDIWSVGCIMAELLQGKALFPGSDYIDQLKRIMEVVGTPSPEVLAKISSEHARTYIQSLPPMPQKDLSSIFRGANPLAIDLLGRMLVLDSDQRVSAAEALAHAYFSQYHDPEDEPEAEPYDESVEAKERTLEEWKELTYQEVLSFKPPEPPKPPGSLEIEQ

[5] = biological target: MAP/microtubule affinity-regulating kinase 3 (Homo sapiens) (UniProt P27448); test: Inhibition of MARK3 assessed as residual enzyme activity at 10 uM relative to untreated control; in short: as §2
Sequence of MAP/microtubule affinity-regulating kinase 3 (Homo sapiens) (P27448 whole entry, looked up): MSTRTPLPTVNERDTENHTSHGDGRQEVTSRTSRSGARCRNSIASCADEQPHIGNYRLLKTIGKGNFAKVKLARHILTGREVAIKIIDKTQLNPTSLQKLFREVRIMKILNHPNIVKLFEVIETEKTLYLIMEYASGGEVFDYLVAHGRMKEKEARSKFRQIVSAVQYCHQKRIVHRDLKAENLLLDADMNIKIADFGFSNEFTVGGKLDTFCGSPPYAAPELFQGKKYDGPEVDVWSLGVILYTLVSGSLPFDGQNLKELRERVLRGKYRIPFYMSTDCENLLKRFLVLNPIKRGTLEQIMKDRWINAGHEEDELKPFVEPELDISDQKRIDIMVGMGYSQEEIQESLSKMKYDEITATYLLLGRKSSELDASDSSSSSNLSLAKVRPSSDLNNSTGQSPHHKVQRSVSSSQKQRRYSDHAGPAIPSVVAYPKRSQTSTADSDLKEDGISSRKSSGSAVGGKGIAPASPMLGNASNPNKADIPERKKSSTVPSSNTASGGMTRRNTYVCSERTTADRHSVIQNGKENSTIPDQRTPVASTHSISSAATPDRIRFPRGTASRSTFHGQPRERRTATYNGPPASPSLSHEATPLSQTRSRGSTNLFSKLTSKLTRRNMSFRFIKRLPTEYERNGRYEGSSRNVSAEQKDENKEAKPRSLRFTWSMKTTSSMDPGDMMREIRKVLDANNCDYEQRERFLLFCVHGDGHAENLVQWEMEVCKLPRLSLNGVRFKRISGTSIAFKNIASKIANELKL

[6] = Inhibition of PHK assessed as residual enzyme activity at 10 uM relative to untreated control
[7] = biological target: Serine/threonine-protein kinase PAK 6 (Homo sapiens) (UniProt Q9NQU5); test: Inhibition of PAK6 assessed as residual enzyme activity at 10 uM relative to untreated control; in short: as §3
Sequence of Serine/threonine-protein kinase PAK 6 (Homo sapiens) (Q9NQU5 whole entry, looked up): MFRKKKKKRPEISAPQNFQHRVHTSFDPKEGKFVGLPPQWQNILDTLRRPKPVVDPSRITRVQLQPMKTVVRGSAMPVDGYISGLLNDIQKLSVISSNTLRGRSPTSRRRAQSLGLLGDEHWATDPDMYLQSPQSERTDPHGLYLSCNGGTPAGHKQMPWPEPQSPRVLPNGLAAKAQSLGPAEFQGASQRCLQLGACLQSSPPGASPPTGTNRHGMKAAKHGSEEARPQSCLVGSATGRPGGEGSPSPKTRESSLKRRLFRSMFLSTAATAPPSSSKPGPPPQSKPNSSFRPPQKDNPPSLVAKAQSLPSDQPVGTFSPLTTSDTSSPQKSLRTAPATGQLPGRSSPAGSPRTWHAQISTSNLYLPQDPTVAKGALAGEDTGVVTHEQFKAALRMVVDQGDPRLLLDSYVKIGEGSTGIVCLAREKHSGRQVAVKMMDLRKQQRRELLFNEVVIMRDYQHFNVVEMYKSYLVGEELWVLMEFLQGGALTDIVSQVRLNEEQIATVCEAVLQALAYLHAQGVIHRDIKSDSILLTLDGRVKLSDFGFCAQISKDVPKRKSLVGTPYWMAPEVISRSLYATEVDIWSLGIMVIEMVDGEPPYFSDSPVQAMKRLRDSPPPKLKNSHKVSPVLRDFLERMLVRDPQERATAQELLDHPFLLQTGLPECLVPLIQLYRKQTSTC

[8] = biological target: Serine/threonine-protein kinase PAK 4 (Homo sapiens) (UniProt O96013); test: Inhibition of PAK4 assessed as residual enzyme activity at 10 uM relative to untreated control; in short: as §2
Sequence of Serine/threonine-protein kinase PAK 4 (Homo sapiens) (O96013 whole entry, looked up): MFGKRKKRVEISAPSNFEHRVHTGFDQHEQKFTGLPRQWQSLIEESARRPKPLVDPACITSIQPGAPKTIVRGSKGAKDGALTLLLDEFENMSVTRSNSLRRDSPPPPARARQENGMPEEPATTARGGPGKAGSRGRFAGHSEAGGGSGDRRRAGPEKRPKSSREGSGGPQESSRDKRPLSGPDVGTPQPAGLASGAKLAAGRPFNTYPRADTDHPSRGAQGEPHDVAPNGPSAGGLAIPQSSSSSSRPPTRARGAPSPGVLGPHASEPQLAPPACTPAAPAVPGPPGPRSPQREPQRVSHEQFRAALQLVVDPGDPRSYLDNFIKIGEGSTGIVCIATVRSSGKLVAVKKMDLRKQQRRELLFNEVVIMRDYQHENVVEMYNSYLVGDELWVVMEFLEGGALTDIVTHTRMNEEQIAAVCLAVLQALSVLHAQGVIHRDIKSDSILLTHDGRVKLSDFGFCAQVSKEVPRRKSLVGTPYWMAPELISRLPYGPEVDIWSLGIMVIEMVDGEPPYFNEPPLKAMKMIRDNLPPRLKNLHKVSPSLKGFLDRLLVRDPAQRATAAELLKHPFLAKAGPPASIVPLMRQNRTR

[9] = biological target: T2, Serine/threonine-protein kinase Nek2 (Homo sapiens) (UniProt P51955); test: Inhibition of NEK2alpha assessed as residual enzyme activity at 10 uM relative to untreated control; in short: as §1
T2 sequence (whole entry): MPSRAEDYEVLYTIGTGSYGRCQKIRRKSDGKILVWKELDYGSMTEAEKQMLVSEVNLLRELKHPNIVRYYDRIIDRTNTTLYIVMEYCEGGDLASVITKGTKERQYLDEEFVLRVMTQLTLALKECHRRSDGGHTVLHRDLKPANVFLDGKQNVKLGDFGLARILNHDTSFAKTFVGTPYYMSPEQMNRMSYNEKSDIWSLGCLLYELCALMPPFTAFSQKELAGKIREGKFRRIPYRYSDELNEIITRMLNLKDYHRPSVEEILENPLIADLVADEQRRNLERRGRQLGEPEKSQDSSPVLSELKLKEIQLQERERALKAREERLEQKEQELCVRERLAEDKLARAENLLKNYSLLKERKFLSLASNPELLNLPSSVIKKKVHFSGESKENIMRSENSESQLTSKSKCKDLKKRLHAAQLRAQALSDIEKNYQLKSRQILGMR

ERK2 (Mus musculus) = test: Inhibition of ERK2 assessed as residual enzyme activity at 10 uM relative to untreated control
Lck (Mus musculus) = test: Inhibition of Lck assessed as residual enzyme activity at 10 uM relative to untreated control
[10] = biological target: T3, 3-phosphoinositide-dependent protein kinase 1 (Homo sapiens) (UniProt O15530); test: Inhibition of PDK1 assessed as residual enzyme activity at 10 uM relative to untreated control; in short: as §3
T3 sequence (whole entry): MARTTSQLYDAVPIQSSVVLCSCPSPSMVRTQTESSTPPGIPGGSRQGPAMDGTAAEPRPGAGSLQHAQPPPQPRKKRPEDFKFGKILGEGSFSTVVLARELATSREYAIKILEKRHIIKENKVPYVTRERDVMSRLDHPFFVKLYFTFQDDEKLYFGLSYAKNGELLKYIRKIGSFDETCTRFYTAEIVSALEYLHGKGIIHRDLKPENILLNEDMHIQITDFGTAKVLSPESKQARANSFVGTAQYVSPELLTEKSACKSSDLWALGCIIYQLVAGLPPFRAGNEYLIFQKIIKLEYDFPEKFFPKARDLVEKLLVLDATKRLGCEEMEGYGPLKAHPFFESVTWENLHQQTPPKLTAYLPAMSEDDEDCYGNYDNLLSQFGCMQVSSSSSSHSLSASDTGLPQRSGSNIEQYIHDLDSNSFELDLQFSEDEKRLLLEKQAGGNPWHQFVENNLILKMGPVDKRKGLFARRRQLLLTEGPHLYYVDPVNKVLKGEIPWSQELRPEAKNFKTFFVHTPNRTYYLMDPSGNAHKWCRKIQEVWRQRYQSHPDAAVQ

Sequence of MAP kinase-interacting serine/threonine-protein kinase 1 (Homo sapiens) (Q9BUB5 whole entry, looked up): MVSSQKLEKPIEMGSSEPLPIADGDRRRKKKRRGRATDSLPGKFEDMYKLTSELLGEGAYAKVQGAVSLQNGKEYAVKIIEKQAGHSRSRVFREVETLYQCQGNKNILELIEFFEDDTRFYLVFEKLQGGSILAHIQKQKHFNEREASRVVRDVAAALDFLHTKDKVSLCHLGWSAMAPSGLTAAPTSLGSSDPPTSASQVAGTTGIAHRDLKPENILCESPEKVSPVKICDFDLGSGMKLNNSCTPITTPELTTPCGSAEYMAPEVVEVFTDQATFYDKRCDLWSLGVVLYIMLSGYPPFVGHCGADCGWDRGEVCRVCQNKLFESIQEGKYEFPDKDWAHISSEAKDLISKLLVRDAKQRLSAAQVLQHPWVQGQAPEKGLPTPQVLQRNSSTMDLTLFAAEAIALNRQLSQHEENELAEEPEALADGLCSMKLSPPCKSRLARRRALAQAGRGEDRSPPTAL

Activity [1] | Activity [2] | Activity [3] | Activity [4] | Activity [5] | Activity [6] | Activity [7] | Activity [8] | Activity [9] | Activity (ERK2 (Mus musculus)) | Activity (Lck (Mus musculus)) | Activity [10] | SMILES
27% | 71% | 128% | 80% | 88% | 33% | 94% | 88% | 88% |  |  |  | O=Cc1c[nH]c2c1ccc1c3ccccc3[nH]c12
69% | 106% | 118% | 100% | 116% | 90% | 92% | 84% | 104% | 94% | 88% | 86% | c1ccc2c(c1)[nH]c1c2ccc2cc[nH]c21
101% | 110% | 130% | 91% | 94% | 71% | 91% | 84% | 96% | 100% | 81% | 82% | c1ccc2c(c1)[nH]c1c3cc[nH]c3ccc21
106% | 108% | 111% | 96% | 105% | 88% | 99% | 88% | 100% | 94% | 114% | 85% | O=Cc1c[nH]c2ccc3c4ccccc4[nH]c3c12
